# From PMC3672992 (Therapeutic drug monitoring, 2008)
# Where two headings read alike, the source gives them in different places.
# What was measured:
# [1] = without ritonavir boosting, cited from earlier work
# [2] = cited from earlier work
# [3] = Steady-state plasma pharmacokinetics of total lopinavir; assay type: in vivo, human; settings: for Total lopinavir Ctrough / Total lopinavir tmax: steady-state, median (IQR)
# [4] = Steady-state pharmacokinetics of unbound lopinavir; assay type: in vivo, human
# [5] = mild hepatic impairment group; cited from earlier work
# [6] = Steady-state plasma pharmacokinetics of total ritonavir; assay type: in vivo, human
# How it was run: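 HIV-infected Caucasian adults took protease-inhibitor combination capsules at 400/100 mg twice daily (266/66 mg if under 50 kg) with standardized meals. After at least 2 wk of dosing, blood was drawn predose and 1, 2, 3, 4, 6, 8 and 12 h after the morning dose. EDTA plasma (600g, 10 min) was stored at −80°C and assayed by HPLC-UV (linear 100–16,000 ng/mL). Ctrough is the predose, noncompartmental value.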
# [7] = patients with significant liver fibrosis; cited from earlier work
# [8] = Group III HIV+/HCV+ with cirrhosis, n=9
# [9] = Group I HIV+/HCV−, n=12, median (IQR)
# [10] = Group II HIV+/HCV+, n=18, median (IQR)
# [11] = Group III HIV+/HCV+ with cirrhosis, n=6, median (IQR)
compound,measurement,setting,value
"Cc1c(O)cccc1C(=O)N[C@@H](CSc1ccccc1)[C@H](O)CN1C[C@H]2CCCC[C@H]2C[C@H]1C(=O)NC(C)(C)C [NFV, nelfinavir]",NFV AUC(0–12) fold higher relative to noncoinfected HIV+ control group,[1]; HIV+/HCV+ patients with cirrhosis,2.5 fold
same,NFV AUC(0–12) fold higher relative to noncoinfected HIV+ control group,[1]; HIV+/HCV+ patients,1.3 fold
O=C1Nc2ccc(Cl)cc2[C@@](C#CC2CC2)(C(F)(F)F)O1 [efavirenz],Efavirenz plasma concentration,[2]; HCV-coinfected individuals without cirrhosis,1.9 µg/mL
same,Efavirenz plasma concentration,"[2]; patients with cirrhosis, P = 0.001",3.4 µg/mL
Cc1cccc(C)c1OCC(=O)N[C@@H](Cc1ccccc1)[C@@H](O)C[C@H](Cc1ccccc1)NC(=O)[C@H](C(C)C)N1CCCNC1=O [lopinavir],Total lopinavir Ctrough,"[3]; Group I HIV+/HCV−, n=24",7.4 (4.1–10.0) μg/mL
same,Total lopinavir Ctrough,"[3]; Group II HIV+/HCV+, n=23",6.4 (4.5–10.1) μg/mL
same,Total lopinavir tmax,"[3]; Group II HIV+/HCV+, n=23",4.0 (4.0–6.0) h
same,Total lopinavir Ctrough,[3]; [8],7.0 (5.7–7.6) μg/mL
same,Total lopinavir tmax,[3]; [8],4.0 (4.0–6.0) h
same,Increase in drug clearance (compensatory effect),[3]; HIV/HCV-coinfected patients with cirrhosis versus HIV+/HCV− patients,~ 29%
same,Unbound lopinavir AUCu(0–12),[4]; [9],0.87 (0.77–1.21) μg*h/mL
same,"Unbound lopinavir Cu,max",[4]; [9],0.12 (0.10–0.14) μg/mL
same,"Unbound lopinavir Cu,trough",[4]; [9],0.05 (0.03–0.08) μg/mL
same,Unbound lopinavir AUCu(0–12),[4]; [10],1.21 (0.73–1.43) μg*h/mL
same,"Unbound lopinavir Cu,max",[4]; [10],0.13 (0.10–0.18) μg/mL
same,"Unbound lopinavir Cu,trough",[4]; [10],0.07 (0.05–0.10) μg/mL
same,Unbound lopinavir AUCu(0–12),[4]; [11],1.41 (1.14–1.85) μg*h/mL
same,"Unbound lopinavir Cu,max",[4]; [11],0.16 (0.14–0.18) μg/mL
same,"Unbound lopinavir Cu,trough",[4]; [11],0.08 (0.03–0.10) μg/mL
same,Percentage of unbound LPV,[5],0.89%
CC(C)c1nc(CN(C)C(=O)N[C@H](C(=O)N[C@@H](Cc2ccccc2)C[C@H](O)[C@H](Cc2ccccc2)NC(=O)OCc2cncs2)C(C)C)cs1 [ritonavir],Total ritonavir Ctrough,"[6]; Group I HIV+/HCV−, n=14, median (IQR)",0.57 (0.51–0.77) μg/mL
same,Total ritonavir Ctrough,"[6]; Group II HIV+/HCV+, n=15, median (IQR)",0.50 (0.23–0.73) μg/mL
same,Total ritonavir Ctrough,"[6]; Group III HIV+/HCV+ with cirrhosis, n=4, median (IQR)",0.70 (0.65–0.72) μg/mL
CCC[C@@]1(CCc2ccccc2)CC(O)=C([C@H](CC)c2cccc(NS(=O)(=O)c3ccc(C(F)(F)F)cn3)c2)C(=O)O1 [tipranavir],Change in tipranavir concentrations,[7],significant increase
